Laboratory results reported in ChEMBL document CHEMBL1126796, “2-(Alkylamino)nicotinic acid and analogs. Potent angiotensin II antagonists” (J Med Chem, 1993).
pKi: −log10 of the molar value. Each block holds one compound with its values, some of them ahead of it.

Legend:
[1] = target: T1, Type-1 angiotensin II receptor (Oryctolagus cuniculus, UniProt P34976); experiment: Antagonistic ability of angiotensin II to contract rabbit aorta; type: functional, tissue-based; conditions: read-out: pA2 (converted)
T1 sequence (P34976 whole entry): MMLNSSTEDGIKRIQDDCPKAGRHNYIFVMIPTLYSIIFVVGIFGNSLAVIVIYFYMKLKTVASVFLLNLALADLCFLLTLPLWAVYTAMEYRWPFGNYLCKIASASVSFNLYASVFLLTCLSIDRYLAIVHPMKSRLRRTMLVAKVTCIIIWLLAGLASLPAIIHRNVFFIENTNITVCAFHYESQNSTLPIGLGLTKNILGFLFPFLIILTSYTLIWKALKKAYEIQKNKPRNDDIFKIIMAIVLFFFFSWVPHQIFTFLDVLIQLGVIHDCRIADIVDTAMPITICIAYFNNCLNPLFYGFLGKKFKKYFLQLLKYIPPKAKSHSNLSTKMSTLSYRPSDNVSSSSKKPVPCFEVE
In short: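 Angiotensin II contraction of rabbit aortic rings. Full pA2 from several drug concentrations by Schild plot (log drug concentration vs log(EC50 ratio-1)); EC50 ratio is the angiotensin II EC50 with drug over that without drug.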

[2] = Area under curve after oral dose of 10 mg/kg; type: ADME, organism-based; set-up: dose 10 mg/kg, route oral; conditions: in vivo
In short: (§1)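 Male Sprague-Dawley-derived rats were dosed with compound in normal saline (1 mL/kg), by gavage or as a slow IV bolus into the jugular vein. Heparinized tail-vein blood was taken at 0.25-24 h, extracted liquid-liquid and assayed by reverse-phase HPLC. Cmax is the observed peak concentration and AUC is mean (SEM). F compares oral with IV AUC, corrected for dose and assuming dose proportionality.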

[3] = Area under curve after oral dose of […]; type: ADME, organism-based; conditions: in vivo
[4] = Area under curve after oral dose of 3.87 mg/kg; type: ADME, organism-based; set-up: dose 3.87 mg/kg, route oral; conditions: in vivo; in short: as §1
[5] = Cmax value after oral dose of 10 mg/kg; type: ADME, organism-based; set-up: dose 10 mg/kg, route oral; conditions: in vivo; in short: as §1
[6] = Cmax value after oral dose of […]; type: ADME, organism-based; conditions: in vivo
[7] = Cmax value after oral dose of 3.87 mg/kg; type: ADME, organism-based; set-up: dose 3.87 mg/kg, route oral; conditions: in vivo; in short: as §1
[8] = Volume of distribution of central compartment (dose+ plasma concentration at time zero) after intravenous dose of 3.87 mg/kg; type: ADME, organism-based; set-up: dose 3.87 mg/kg, route intravenous; conditions: read-out: VI
In short: (§2)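 Jugular-vein slow iv bolus (normal saline, 1 mL/kg) in male Sprague-Dawley-derived rats. Plasma was sampled via the tail vein at 0.1–24 h and measured by reverse-phase HPLC after liquid-liquid extraction. Central volume was taken as dose divided by plasma concentration at time zero. Terminal-phase volume was derived from clearance and the plasma elimination rate constant.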

[9] = Volume of distribution of the terminal phase (CLp+ plasma elimination rate constant) after intravenous dose of 3.87 mg/kg; type: ADME, organism-based; set-up: dose 3.87 mg/kg, route intravenous; conditions: read-out: Vbeta; in short: as §2
[10] = Tmax value after oral dose of 10 mg/kg; type: ADME, organism-based; set-up: dose 10 mg/kg, route oral; conditions: in vivo
In short: (§3)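 Male Sprague-Dawley-derived rats. Compound was given in normal saline at 1 mL/kg, either as a slow iv bolus into the jugular vein or orally by gavage. Plasma underwent liquid-liquid extraction and reverse-phase HPLC. Terminal elimination half-life and time of observed peak concentration were taken from the profiles.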

[11] = Tmax value after oral dose of […]; type: ADME, organism-based; conditions: in vivo
[12] = Plasma clearance after intravenous dose of 3.87 mg/kg; type: ADME, organism-based; set-up: dose 3.87 mg/kg, route intravenous; conditions: read-out: Clp
In short: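 Male Sprague-Dawley-derived rats received a slow iv bolus into the jugular vein of the compound in normal saline (1 mL/kg). Tail-vein heparinized blood was drawn from 0.1 to 24 h and assayed by reverse-phase HPLC after liquid-liquid extraction. Total plasma clearance was calculated as dose divided by AUC and reported as mean (SEM).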

[13] = Bioavailability after oral dose of 10 mg/kg; type: ADME, organism-based; conditions: eutheria, in vivo; in short: as §1
[14] = Bioavailability after oral dose of […]; type: ADME, organism-based; conditions: eutheria, in vivo
[15] = Bioavailability after oral dose of 3.87 mg/kg; type: ADME, organism-based; conditions: eutheria, in vivo; in short: as §1
[16] = Tmax value after oral dose of 3.87 mg/kg; type: ADME, organism-based; set-up: dose 3.87 mg/kg, route oral; conditions: in vivo; in short: as §3
[17] = Half-life period of compound after intravenous dose of 3.87 mg/kg; type: ADME, organism-based; set-up: dose 3.87 mg/kg, route intravenous; conditions: in vivo; in short: as §3
[18] = target: T2, Type-1 angiotensin II receptor A (Rattus norvegicus, UniProt P25095); experiment: Binding affinity against angiotensin II receptor from rat liver
T2 sequence (P25095 whole entry): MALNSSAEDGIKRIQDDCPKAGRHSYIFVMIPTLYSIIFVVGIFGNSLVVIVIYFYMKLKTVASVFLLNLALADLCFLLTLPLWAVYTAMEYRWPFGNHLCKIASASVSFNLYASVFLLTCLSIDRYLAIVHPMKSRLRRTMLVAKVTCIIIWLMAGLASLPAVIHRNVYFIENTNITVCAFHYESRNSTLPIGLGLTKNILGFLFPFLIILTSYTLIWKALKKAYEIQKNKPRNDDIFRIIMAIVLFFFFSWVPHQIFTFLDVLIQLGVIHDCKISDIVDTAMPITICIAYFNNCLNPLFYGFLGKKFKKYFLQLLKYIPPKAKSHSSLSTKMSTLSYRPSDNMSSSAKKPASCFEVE
In short: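 Rat liver membranes were incubated with [125I]-saralasin to measure angiotensin II type 1 receptor binding. Nonspecific binding was defined with 1 µM angiotensin.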

[19] = tested on: Rattus norvegicus; experiment: % decrease in blood pressure after 4 hours at a dose of 10 mg/kg in male rats by using Renal artery hypertensive model; type: functional
In short: (§4)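 Male Sprague-Dawley rats (300-350 g) were made hypertensive by renal artery ligation and used on day 6 or 7 after ligation. Arterial pressure was measured from an indwelling femoral artery catheter, with blood pressure and heart rate recorded on line. Read-out is % decrease in blood pressure at 4 h, ±SEM, with number of rats.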

[20] = tested on: Rattus norvegicus; experiment: % decrease in blood pressure after 4 hours in male rats at a dose of 1 mg/kg by using Renal artery hypertensive model; type: functional; in short: as §4
[21] = tested on: Rattus norvegicus; experiment: % decrease in blood pressure after 4 hours in male rats at a dose of 3 mg/kg by using Renal artery hypertensive model; type: functional; in short: as §4

- Kb [1]: 0.1 nM
SMILES: CCc1cc(OCc2ccc(-c3ccccc3-c3nn[nH]n3)cc2)c2nc(OC(C)C)ccc2n1

- AUC [2]: 2.83 µg/h/mL
- AUC [3]: 6.65 µg/h/mL
- AUC [4]: 2.38 µg/h/mL
- Cmax [5]: 840 ng/mL
- Cmax [6]: 1470 ng/mL
- Cmax [7]: 510 ng/mL
- Vd [8]: 0.08 L/kg
- Vd [9]: 0.42 L/kg
- Tmax [10]: 0.9 h
- Tmax [11]: 1.1 h
- clearance [12]: 0.85 mL/min
- bioavailability [13]: 4.8%
- bioavailability [14]: 4.8%
- bioavailability [15]: 10.3%
- Tmax [16]: 1.3 h
- half-life [17]: 1.5 h
- pKi [18]: 8.75
SMILES: CCCCN(Cc1ccc(-c2ccccc2-c2nn[nH]n2)cc1)c1ncncc1C(=O)O.Cl
- Decrease in blood pressure [19]: 41%
- Decrease in blood pressure [20]: 10%
- Decrease in blood pressure [21]: 18%
